Source: ChEMBL document CHEMBL4311948, “Exploring the Natural Piericidins as Anti-Renal Cell Carcinoma Agents Targeting Peroxiredoxin 1” (J Med Chem, 2019)
Activity calls are given as the source filed them. The calls are words filed in the database; no cut-off is given here.

Columns and labels:
[1] = Toxicity in Balb/c nu/nu mouse xenografted with human ACHN cells assessed as decrease in body weight at 0.8 mg/kg, ip administered once daily for 21 days; format: organism-based; settings: in vivo, 504 h
In short: (§1)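 Male athymic Balb/c nu/nu mice, four weeks old, acclimatised 1 week. 10^7 ACHN cells in 0.2 mL PBS injected into the right flank. At about 150 mm3, mice randomised into PBS control or 0.8 mg/kg groups, dosed ip daily for three weeks. Tumours measured by caliper (volume = 0.5 × L × W²) with body weight recorded. Endpoint tumour weight, sections stained by H&E and TUNEL. Tissue lysed for immunoblot.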

ACHN [2] = assay: Induction of apoptosis in human ACHN cells assessed as viable cells at 50 nM measured after 48 hrs by Annexin V-FITC/propidium iodide staining based flow cytometry (reference value: 99.9%); format: functional; settings: read-out: Activity
ACHN [3] = assay: Cytotoxicity against human ACHN cells assessed as reduction in cell viability measured after 72 hrs by CCK8 assay; format: functional, cell-based
In short: (§2)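 Cells were grown in 10% FBS medium: MEM for ACHN, RPMI1640 for OS-RC-2 and 786-O, DMEM for HK-2. They were seeded at 400–800 cells/well in 384-well plates and treated with a range of compound concentrations or solvent control, with sorafenib as positive control. After 72 h, CCK-8 absorbance was read at 450 nm in triplicate, and IC50 was taken from dose-response curves.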

ACHN [4] = assay: Down regulation of HK2 mRNA expression in human ACHN cells at 25 to 50 nM measured after 24 hrs by qRT-PCR analysis; format: functional, cell-based
ACHN [5] = assay: Induction of apoptosis in human ACHN cells assessed as necrotic cells at 50 nM measured after 24 hrs by Annexin V-FITC/propidium iodide staining based flow cytometry (reference value: 0%); format: functional
ACHN [6] = assay: Antitumor activity against human ACHN cells xenografted in Balb/c nu/nu mouse assessed as tumor growth inhibition at 0.8 mg/kg, ip administered once daily for 21 days measured post-last dose by H and E staining-based assay; format: functional, organism-based; in short: as §1
Mus musculus [7] = assay: Up regulation of PRDX1 expression in human ACHN cells xenografted Balb/c nu/nu mouse at 0.8 mg/kg, ip administered once daily for 21 days measured post-last dose by immunoblot analysis; format: functional, organism-based; in short: as §1
ACHN [8] = assay: Induction of apoptosis in human ACHN cells assessed as necrotic cells at 50 nM measured after 48 hrs by Annexin V-FITC/propidium iodide staining based flow cytometry (reference value: 0%); format: functional
ACHN [9] = assay: Antioxidant activity in human ACHN cells harboring shPRDX1 gene assessed as reduction in reactive oxygen species level at 25 to 50 nM measured after 24 hrs by Cell-rox reagent-based flow cytometry; format: functional
In short: (§3)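 ACHN cells grown 24 h in MEM + 10% FBS, reseeded at 2 × 10^4 cells/well and exposed to 0, 25 or 50 nM for 24 h. Harvested cells loaded with CellROX oxidative stress reagent 5 μM, 30 min at 37 °C in the dark, then read by flow cytometry. shPRDX1 line: stable knockdown selected with puromycin (1 μg/mL) before dosing. Mean ± SD.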

[10] = molecular target: T1, Peroxiredoxin-1 (Homo sapiens) (UniProt Q06830); assay: Activation of PRDX1 in human ACHN cells assessed as reduction in reactive oxygen species level at 25 to 50 nM measured after 24 hrs by Cell-rox reagent-based flow cytometry; in short: as §3
T1 sequence (whole entry): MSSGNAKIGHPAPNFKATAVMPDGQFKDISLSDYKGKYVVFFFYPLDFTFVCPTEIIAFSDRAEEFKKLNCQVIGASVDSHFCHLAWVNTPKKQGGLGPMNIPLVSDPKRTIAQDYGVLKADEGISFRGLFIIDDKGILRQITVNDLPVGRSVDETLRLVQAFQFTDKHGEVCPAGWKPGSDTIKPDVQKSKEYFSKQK

Mus musculus [11] = assay: Up regulation of PRDX1 mRNA expression in human ACHN cells xenografted Balb/c nu/nu mouse at 0.8 mg/kg, ip administered once daily for 21 days measured post-last dose by qRT-PCR analysis; format: functional, organism-based
OS-RC-2 = assay: Cytotoxicity against human OS-RC2 cells assessed as reduction in cell viability measured after 72 hrs by CCK8 assay; format: functional, cell-based; settings: OS-RC-2, 72 h; in short: as §2
Peroxiredoxin-1 = molecular target: T2, Peroxiredoxin-1 (Homo sapiens, UniProt Q06830); assay: Binding affinity to full-length human PRDX1 by surface plasmon resonance analysis
T2 sequence (Q06830 whole entry): T1 sequence (whole entry)
In short: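 Full-length human PRDX1 immobilised on a CM5 chip (Biacore T100). Analyte concentration series diluted in 10 mM Hepes pH 7.4, injected over the protein surface and a protein-free reference surface in a single step.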

ACHN [12] = assay: Down regulation of MET mRNA expression in human ACHN cells at 25 to 50 nM measured after 24 hrs by qRT-PCR analysis; format: functional, cell-based
786-0 = assay: Cytotoxicity against human 786-O cells assessed as reduction in cell viability measured after 72 hrs by CCK8 assay; format: functional, cell-based; settings: 786-0, 72 h; in short: as §2
ACHN [13] = assay: Down regulation of ETS1 mRNA expression in human ACHN cells at 25 to 50 nM measured after 24 hrs by qRT-PCR analysis; format: functional, cell-based
ACHN [14] = assay: Induction of apoptosis in human ACHN cells assessed as late apoptotic cells at 50 nM measured after 48 hrs by Annexin V-FITC/propidium iodide staining based flow cytometry (reference value: 0%); format: functional
ACHN [15] = assay: Antitumor activity against human ACHN cells xenografted in Balb/c nu/nu mouse assessed as tumor growth inhibition at 0.8 mg/kg, ip administered once daily for 21 days measured post-last dose by TUNEL staining-based assay; format: functional, organism-based; in short: as §1
ACHN [16] = assay: Induction of apoptosis in human ACHN cells assessed as viable cells at 50 nM measured after 24 hrs by Annexin V-FITC/propidium iodide staining based flow cytometry (reference value: 100%); format: functional; settings: read-out: Activity
ACHN [17] = assay: Up regulation of PRDX1 mRNA expression in human ACHN cells at 25 to 50 nM measured after 24 hrs by qRT-PCR analysis; format: functional, cell-based
ACHN [18] = assay: Down regulation of SOD2 mRNA expression in human ACHN cells at 25 to 50 nM measured after 24 hrs by qRT-PCR analysis; format: functional, cell-based
HK-2 = assay: Cytotoxicity against human HK2 cells assessed as reduction in cell viability measured after 72 hrs by CCK8 assay; format: cell-based; settings: HK-2, 72 h; in short: as §2
ACHN [19] = assay: Induction of apoptosis in human ACHN cells assessed as early apoptotic cells at 50 nM measured after 24 hrs by Annexin V-FITC/propidium iodide staining based flow cytometry (reference value: 0%); format: functional
ACHN [20] = assay: Selectivity ratio of IC50 for cytotoxicity against human ACHN cells harboring shPRDX1 gene to IC50 for Cytotoxicity against human ACHN cells; format: functional
[21] = molecular target: T1, Peroxiredoxin-1 (Homo sapiens); assay: Induction of PRDX1 nuclear translocation in human ACHN cells at 25 to 50 nM measured after 24 hrs by DAPI staining-based microscopic analysis; format: cell-based
In short: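 ACHN cells exposed 24 h to 25 or 50 nM, fixed in 4% paraformaldehyde 10 min and permeabilised with 0.5% Triton X-100. Blocked with 10% FBS, 4 °C, 12 h. Stained with anti-PRDX1 overnight, FITC secondary 2 h RT, DAPI nuclear counterstain. Confocal imaging scored mean fluorescence intensity (n = 9).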

C/C=C(\C)[C@H](O)[C@H](C)/C=C(C)/C=C/C/C(C)=C/Cc1nc(OC)c(OC)c(O)c1C [PIERICIDIN A]
Activity [1]: Non-Toxic
viability at 0.05 µM (ACHN [2]): 15.9%
IC50 (ACHN [3]): 0.4 µM
Activity (ACHN [4]): Active
Activity (ACHN [5]): 15.9%
TGI (ACHN [6]): Active
Activity (Mus musculus [7]): Active
Activity (ACHN [8]): 75.6%
Activity (ACHN [9]): Active
Activity [10]: Active
Activity (Mus musculus [11]): Active
IC50 (OS-RC-2): 5.2 µM
Kd (Peroxiredoxin-1): 2.61 µM
Activity (ACHN [12]): Active
IC50 (786-0): 30 µM
Activity (ACHN [13]): Active
Activity (ACHN [14]): 7.4%
TGI (ACHN [15]): Active
viability at 0.05 µM (ACHN [16]): 81.9%
Activity (ACHN [17]): Active
Activity (ACHN [18]): Active
IC50 (HK-2): > 100 µM
Activity (ACHN [19]): 0.9%
Ratio IC50 (ACHN [20]): 4
Activity [21]: Active
